{"source": "ChEMBL document CHEMBL1781954", "about": "“Synthesis and antitumor activity of novel pyrido[2,3-d][1,2,4]triazolo[4,3-a]pyrimidin-5-one derivatives” (Eur J Med Chem, 2011)"}
{"system": "MCF7", "test": "Cytotoxicity against human MCF7 cells assessed as inhibition of cell viability after 48 hrs by Sulforhodamine B assay", "assay_type": "functional, cell-based", "conditions": "MCF7, 48 h", "summary_of_the_method": "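MCF7 cells seeded at 10⁴ cells/well and left 24 h to attach. Compounds in DMSO diluted with saline were added at 0, 1, 2.5, 5 and 10 (triplicate wells per dose). After 48 h at 37 °C in 5% CO₂, cells were fixed with trichloroacetic acid and stained 30 min with 0.4% SRB in 1% acetic acid. Bound dye was recovered in Tris-EDTA and read on an ELISA reader. IC50 was taken from surviving fraction versus concentration curves.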", "units": {"IC50": "µg/mL"}}
{"smiles": "O=c1[nH]c(=S)[nH]c2nc(-c3ccccc3)cc(-c3ccc(Cl)cc3)c12", "IC50": 5.11}
{"smiles": "O=c1c2c(-c3ccc(Cl)cc3)cc(-c3ccccc3)nc2nc2[nH]ncn12", "IC50": 21.6}
{"smiles": "Cc1n[nH]c2nc3nc(-c4ccccc4)cc(-c4ccc(Cl)cc4)c3c(=O)n12", "IC50": "> 50"}
{"smiles": "CCc1n[nH]c2nc3nc(-c4ccccc4)cc(-c4ccc(Cl)cc4)c3c(=O)n12", "IC50": 14}
{"smiles": "O=c1[nH][nH]c2nc3nc(-c4ccccc4)cc(-c4ccc(Cl)cc4)c3c(=O)n12", "IC50": 24.3}
{"smiles": "O=c1c2c(-c3ccc(Cl)cc3)cc(-c3ccccc3)nc2nc2[nH][nH]c(=S)n12", "IC50": 6.78}
{"smiles": "CSc1n[nH]c2nc3nc(-c4ccccc4)cc(-c4ccc(Cl)cc4)c3c(=O)n12", "IC50": 3.89}
{"smiles": "CCSc1n[nH]c2nc3nc(-c4ccccc4)cc(-c4ccc(Cl)cc4)c3c(=O)n12", "IC50": 5.2}
{"smiles": "O=c1c2c(-c3ccc(Cl)cc3)cc(-c3ccccc3)nc2nc2[nH]nc(SCc3ccccc3)n12", "IC50": 12.6}
{"smiles": "CCOC(=O)CSc1n[nH]c2nc3nc(-c4ccccc4)cc(-c4ccc(Cl)cc4)c3c(=O)n12", "IC50": 4.5}
{"smiles": "O=c1c2c(-c3ccc(Cl)cc3)cc(-c3ccccc3)nc2nc2[nH]nc(-c3ccccc3)n12", "IC50": 9.22}
{"smiles": "Cc1ccc(-c2n[nH]c3nc4nc(-c5ccccc5)cc(-c5ccc(Cl)cc5)c4c(=O)n23)cc1", "IC50": 9.07}
{"smiles": "Nc1n[nH]c2nc3nc(-c4ccccc4)cc(-c4ccc(Cl)cc4)c3c(=O)n12", "IC50": 3.74}
{"smiles": "O=c1c2c(-c3ccc(Cl)cc3)cc(-c3ccccc3)nc2nc2[nH]nc(CCl)n12", "IC50": 11.7}
